Experimental data reported in ChEMBL document CHEMBL1121797, “Studies on chiral interactions of 1-(2,5-dimethoxy-4-methylphenyl)-2-aminopropane and the corresponding N-hydroxy metabolites with cytochrome P-450” (J Med Chem, 1981).

What was measured:
[1] = Initial rates of formation of metabolic intermediate Cytochrome P-450 at compound concentration of 30 uM; assay type: ADME
Summary of the method: (§1)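 Rabbit liver microsomes at 2 mg protein/mL with 0.1 mM EDTA, 37 °C, substrate 30 μM. Complex formation started with 0.4 mM NADPH and followed by dual-wavelength absorbance, 457 vs 500 nm. Initial rate is the initial slope, ΔA×10^4 per nmol P-450 per min. Extent is the plateau absorbance. Lag is the time from NADPH addition to first 457-nm chromophore. Triplicate or single runs.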

[2] = Initial rates of formation of metabolic intermediate Cytochrome P-450 with compound concentration of 30 uM; assay type: ADME
Summary of the method: (§2)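 Cross-inhibition in NADPH-supplemented rabbit liver microsomes at 37 °C. Preincubation with amine at 30, 150 or 300 μM while 457-nm complex formation was monitored. Once it plateaued (6–8 min), racemic hydroxylamine was added at 300 μM. Initial rate and plateau extent were read from ΔA457–500 nm vs time, per nmol P-450.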

[3] = Extent rates of formation of metabolic intermediate Cytochrome P-450 at compound concentration of 30 uM; assay type: ADME; summary of the method: as §1
[4] = Initial rates of formation of metabolic intermediate Cytochrome P-450 with compound concentration of 300 uM; assay type: ADME; summary of the method: as §2
[5] = Initial rates of formation of metabolic intermediate Cytochrome P-450 with compound concentration of 150 uM; assay type: ADME; summary of the method: as §2
[6] = Lag time between the addition of compound (30 uM) and the first appearance of chromophore; assay type: ADME; summary of the method: as §1
[7] = Initial rates of formation of metabolic intermediate Cytochrome P-450 at compound concentration of 3.75-120 uM; assay type: ADME
Summary of the method: (§3)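 Rabbit liver microsomes at 2 mg protein/mL with 0.1 mM EDTA, 37 °C, NADPH-dependent. Substrate tested at several concentrations. ΔA457–500 nm followed against time. Rate is the initial slope per nmol P-450 per min; extent is the plateau absorbance. Runs disturbed by a transient 450-nm species were discarded.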

[8] = target: T1, Cytochrome P450 2C19 (Homo sapiens, UniProt P33261); assay: Inhibitory effect in formation of metabolic intermediate complex between Cytochrome P450 and racemic compound 2 at extent, on pre-incubation with Racemic 2 (300 uM) at 300 uM; assay type: ADME, Oryctolagus cuniculus; conditions: rabbit
[9] = target: T1, Cytochrome P450 2C19; assay: Inhibitory effect in formation of metabolic intermediate complex between Cytochrome P450 and racemic compound 2 initially, on pre-incubation with compound at 300 uM; assay type: ADME, Oryctolagus cuniculus; conditions: rabbit
[10] = target: T1, Cytochrome P450 2C19; assay: Inhibitory effect in formation of metabolic intermediate complex between Cytochrome P450 and racemic compound 2 at extent, on pre-incubation with compound at 300 uM; assay type: ADME, Oryctolagus cuniculus; conditions: rabbit
[11] = Extent rates of formation of metabolic intermediate Cytochrome P-450 at compound concentration of 3.75-120 uM; assay type: ADME; summary of the method: as §3
[12] = target: T1, Cytochrome P450 2C19; assay: Inhibitory effect in formation of metabolic intermediate complex between Cytochrome P450 and racemic compound 2 initially, on pre-incubation with compound at 30 uM; assay type: ADME, Oryctolagus cuniculus; conditions: rabbit
[13] = target: T1, Cytochrome P450 2C19; assay: Inhibitory effect in formation of metabolic intermediate complex between Cytochrome P450 and racemic compound 2 initially, on pre-incubation with compound at 150 uM; assay type: ADME, Oryctolagus cuniculus; conditions: rabbit
[14] = target: T1, Cytochrome P450 2C19; assay: Inhibitory effect in formation of metabolic intermediate complex between Cytochrome P450 and racemic 2 at extent, on preincubation with Racemic compound 2 (300 uM) at 30 uM; assay type: ADME, Oryctolagus cuniculus; conditions: rabbit; summary of the method: as §2
[15] = target: T1, Cytochrome P450 2C19; assay: Apparent binding affinity constant of compound (10.8-60.0) for Cytochrome P450; assay type: ADME, Oryctolagus cuniculus; conditions: read-out: Ks
[16] = target: T1, Cytochrome P450 2C19; assay: Inhibitory effect in formation of metabolic intermediate complex between Cytochrome P450 and racemic compound 2 at extent, on pre-incubation with compound at 30 uM; assay type: ADME, Oryctolagus cuniculus; conditions: rabbit
[17] = target: T1, Cytochrome P450 2C19; assay: Inhibitory effect in formation of metabolic intermediate complex between Cytochrome P450 and racemic compound 2 at extent, on preincubation with compound at 150 uM; assay type: ADME, Oryctolagus cuniculus; conditions: rabbit
[18] = target: T1, Cytochrome P450 2C19; assay: Inhibitory effect in formation of metabolic intermediate complex between Cytochrome P450 and racemic compound 2 initially, on preincubation with Racemic compound 2 (300 uM) at 150 uM; assay type: ADME, Oryctolagus cuniculus; conditions: rabbit; summary of the method: as §2
[19] = target: T1, Cytochrome P450 2C19; assay: Inhibitory effect in formation of metabolic intermediate complex between Cytochrome P450 and racemic compound 2 at extent, on pre-incubation with Racemic 2 (300 uM) at 150 uM; assay type: ADME, Oryctolagus cuniculus; conditions: rabbit
[20] = target: T1, Cytochrome P450 2C19; assay: Inhibitory effect in formation of metabolic intermediate complex between Cytochrome P450 and racemic 2 initially, on pre-incubation with Racemic compound 2 (300 uM) at 300 uM; assay type: ADME, Oryctolagus cuniculus; conditions: rabbit

T1 sequence (P33261 whole entry): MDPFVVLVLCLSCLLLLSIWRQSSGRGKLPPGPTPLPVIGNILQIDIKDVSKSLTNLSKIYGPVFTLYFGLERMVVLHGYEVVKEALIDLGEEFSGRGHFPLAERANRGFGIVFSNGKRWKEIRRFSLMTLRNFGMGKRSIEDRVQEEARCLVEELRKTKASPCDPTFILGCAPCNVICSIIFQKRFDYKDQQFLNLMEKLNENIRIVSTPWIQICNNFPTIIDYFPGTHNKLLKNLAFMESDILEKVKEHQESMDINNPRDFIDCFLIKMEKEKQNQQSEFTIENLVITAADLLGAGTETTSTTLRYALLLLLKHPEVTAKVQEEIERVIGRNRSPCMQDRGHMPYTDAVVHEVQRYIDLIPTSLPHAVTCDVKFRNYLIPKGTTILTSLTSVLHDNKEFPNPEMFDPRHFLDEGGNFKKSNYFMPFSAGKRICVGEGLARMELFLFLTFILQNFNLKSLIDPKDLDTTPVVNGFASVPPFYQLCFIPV

Compound	Rate [1]	Rate [2]	Extent [3]	Rate [4]	Rate [5]	Lag time [6] [s]	Rate [7]	Extent [8]	Rate [9]	Extent [10]	Extent [11]	Rate [12]	Rate [13]	Extent [14]	Kd [15] [µM]	Extent [16]	Extent [17]	Rate [18]	Extent [19]	Rate [20]
COc1cc(C[C@@H](C)N)c(OC)cc1C.COc1cc(C[C@H](C)N)c(OC)cc1C	4.8	1.8	30	1.2	1.6	138														
COc1cc(C[C@@H](C)N)c(OC)cc1C	17.1	5.2	78	5.5	6.1	14	17.5	105	5.8	23	23	5.2	6.1	131	18	21	25	183	116	160
